Reference: ChEMBL document CHEMBL1255335 (Antimicrob Agents Chemother, 2008)
Positions count from the first letter of the chain named. In brackets after ≈: the same amount, converted by molar mass.

B1: Beta-lactamase SHV-1 (Klebsiella pneumoniae), P0AD64 (protein)
chain: MRYIRLCIISLLATLPLAVHASPQPLEQIKLSESQLSGRVGMIEMDLASGRTLTAWRADERFPMMSTFKVVLCGAVLARVDAGDEQLERKIHYRQQDLVDYSPVSEKHLADGMTVGELCAAAITMSDNSAANLLLATVGGPAGLTAFLRQIGDNVTRLDRWETELNEALPGDARDTTTPASMAATLRKLLTSQRLSARSQRQLLQWMVDDRVAGPLIRSVLPAGWFIADKTGAGERGARGIVALLGPNNKAERIVVIYLRDTPASMAERNQQIAGIGAALIEHWQR
B2: Beta-lactamase SHV-72 (Klebsiella pneumoniae), A0ZX81 (protein)
chain: B1 chain with I4F, A142V, K230R

Tests used:
Escherichia coli [1] = experiment: Antibacterial activity against Escherichia coli DH5alpha with deltaampC by agar dilution method; assay type: functional
Escherichia coli [2] = experiment: Antibacterial activity against Escherichia coli DH5alpha expressing Klebsiella pneumoniae beta-lactamase SHV-1 by agar dilution method; assay type: functional
Escherichia coli [3] = experiment: Antibacterial activity against Escherichia coli DH5alpha expressing Klebsiella pneumoniae beta-lactamase SHV-72 by agar dilution method; assay type: functional
Klebsiella pneumoniae [4] = experiment: Antibacterial activity against Klebsiella pneumoniae INSRA1229 harboring SHV-72 Ile8Phe, Ala146Val, and Lys234Arg mutations by agar dilution method
Escherichia coli [5] = experiment: Antibacterial activity against Escherichia coli DH5alpha with deltaampC by agar dilution method in presence of 4 ug/ml Tazobactam; assay type: functional
Escherichia coli [6] = experiment: Antibacterial activity against Escherichia coli DH5alpha expressing Klebsiella pneumoniae beta-lactamase SHV-1 by agar dilution method in presence of 4 ug/ml Tazobactam; assay type: functional
Escherichia coli [7] = experiment: Antibacterial activity against Escherichia coli DH5alpha expressing Klebsiella pneumoniae beta-lactamase SHV-72 by agar dilution method in presence of 4 ug/ml Tazobactam; assay type: functional
Klebsiella pneumoniae [8] = experiment: Antibacterial activity against Klebsiella pneumoniae INSRA1229 harboring SHV-72 Ile8Phe, Ala146Val, and Lys234Arg mutations in presence of 4 ug/ml Tazobactam; assay type: functional
Escherichia coli [9] = experiment: Antibacterial activity against Escherichia coli DH5alpha with deltaampC by agar dilution method in presence of 2 ug/ml clavulanic acid; assay type: functional
Escherichia coli [10] = experiment: Antibacterial activity against Escherichia coli DH5alpha expressing Klebsiella pneumoniae beta-lactamase SHV-1 by agar dilution method in presence of 2 ug/ml clavulanic acid; assay type: functional
Escherichia coli [11] = experiment: Antibacterial activity against Escherichia coli DH5alpha expressing Klebsiella pneumoniae beta-lactamase SHV-72 by agar dilution method in presence of 2 ug/ml clavulanic acid; assay type: functional
Klebsiella pneumoniae [12] = experiment: Antibacterial activity against Klebsiella pneumoniae INSRA1229 harboring SHV-72 Ile8Phe, Ala146Val, and Lys234Arg mutations by agar dilution method in presence of 2 ug/ml clavulanic acid; assay type: functional
[13] = substrate: CC1(C)S[C@@H]2[C@H](NC(=O)Cc3ccccc3)C(=O)N2[C@H]1C(=O)O; experiment: (§1) Activity of Klebsiella pneumoniae Beta-Lactamase SHV-1
Procedure, shortened: (§2)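 SHV-1 or SHV-72 came from E. coli DH5α ΔampC clones grown 18 h at 37°C. Enzymes were purified by ion exchange then gel filtration, with protein measured by BCA. Km and kcat were measured by pH-stat microacidimetry, fitting complete hydrolysis time courses by nonlinear least squares, three determinations per substrate.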

[14] = substrate: CC1(C)S[C@@H]2[C@H](NC(=O)[C@H](C(=O)O)c3ccsc3)C(=O)N2[C@H]1C(=O)O; experiment: as §1; procedure, shortened: as §2
[15] = substrate: CC1(C)S[C@@H]2[C@H](NC(=O)Cc3ccccc3)C(=O)N2[C@H]1C(=O)O; experiment: (§3) Ratio of Kcat to Km for Klebsiella pneumoniae Beta-Lactamase SHV-1
Procedure, shortened: (§4)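 kcat/Km came from Km and kcat of purified enzyme, which was expressed in E. coli DH5α ΔampC and purified by ion exchange then gel filtration. Both constants were measured by computerized pH-stat microacidimetry, with complete hydrolysis progress curves fitted by nonlinear least-squares regression. Each substrate was run three times.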

[16] = substrate: CC1(C)S[C@@H]2[C@H](NC(=O)[C@H](C(=O)O)c3ccsc3)C(=O)N2[C@H]1C(=O)O; experiment: as §3; procedure, shortened: as §4
[17] = substrate: CCN1CCN(C(=O)N[C@@H](C(=O)N[C@@H]2C(=O)N3[C@@H]2SC(C)(C)[C@@H]3C(=O)O)c2ccccc2)C(=O)C1=O; experiment: as §3; procedure, shortened: as §4
[18] = substrate: CC(=O)OCC1=C(C(=O)O)N2C(=O)[C@@H](NC(=O)Cc3cccs3)[C@H]2SC1; experiment: (§5) Activity of Klebsiella pneumoniae Beta-Lactamase SHV-72; procedure, shortened: as §2
[19] = substrate: CC(C)(O/N=C(\C(=O)N[C@@H]1C(=O)N2C(C(=O)[O-])=C(C[n+]3ccccc3)CS[C@H]12)c1csc(N)n1)C(=O)O; experiment: as §5; procedure, shortened: as §2
[20] = substrate: CC1(C)S[C@@H]2[C@H](NC(=O)Cc3ccccc3)C(=O)N2[C@H]1C(=O)O; experiment: as §5; procedure, shortened: as §2
[21] = substrate: CC1(C)S[C@@H]2[C@H](NC(=O)[C@H](C(=O)O)c3ccsc3)C(=O)N2[C@H]1C(=O)O; experiment: as §5; procedure, shortened: as §2
[22] = substrate: CC1(C)S[C@@H]2[C@H](NC(=O)[C@H](N)c3ccc(O)cc3)C(=O)N2[C@H]1C(=O)O; experiment: as §5; procedure, shortened: as §2
[23] = substrate: CCN1CCN(C(=O)N[C@@H](C(=O)N[C@@H]2C(=O)N3[C@@H]2SC(C)(C)[C@@H]3C(=O)O)c2ccccc2)C(=O)C1=O; experiment: as §5; procedure, shortened: as §2
[24] = substrate: CO/N=C(\C(=O)N[C@@H]1C(=O)N2C(C(=O)O)=C(COC(C)=O)CS[C@H]12)c1csc(N)n1; experiment: as §5; procedure, shortened: as §2
[25] = substrate: CC(=O)OCC1=C(C(=O)O)N2C(=O)[C@@H](NC(=O)Cc3cccs3)[C@H]2SC1; experiment: (§6) Ratio of Kcat to Km for Klebsiella pneumoniae Beta-Lactamase SHV-72; procedure, shortened: as §4
[26] = substrate: CC1(C)S[C@@H]2[C@H](NC(=O)Cc3ccccc3)C(=O)N2[C@H]1C(=O)O; experiment: as §6; procedure, shortened: as §4
[27] = substrate: CC1(C)S[C@@H]2[C@H](NC(=O)[C@H](C(=O)O)c3ccsc3)C(=O)N2[C@H]1C(=O)O; experiment: as §6; procedure, shortened: as §4
[28] = substrate: CC1(C)S[C@@H]2[C@H](NC(=O)[C@H](N)c3ccc(O)cc3)C(=O)N2[C@H]1C(=O)O; experiment: as §6; procedure, shortened: as §4
[29] = substrate: CCN1CCN(C(=O)N[C@@H](C(=O)N[C@@H]2C(=O)N3[C@@H]2SC(C)(C)[C@@H]3C(=O)O)c2ccccc2)C(=O)C1=O; experiment: as §6; procedure, shortened: as §4
[30] = Escherichia coli, DH5alpha, read-out: MIC

| Molecule | MIC (Escherichia coli [1]) [µg/mL] | MIC (Escherichia coli [2]) [µg/mL] | MIC (Escherichia coli [3]; [30]) [µg/mL] | MIC (Klebsiella pneumoniae [4]) [µg/mL] | further results |
| --- | --- | --- | --- | --- | --- |
| CO[C@@]1(NC(=O)Cc2cccs2)C(=O)N2C(C(=O)O)=C(COC(N)=O)CS[C@@H]21 [CEFOXITIN] | 4 (≈ 9.36 µM) | 8 (≈ 18.7 µM) | 8 (≈ 18.7 µM) | 4 (≈ 9.36 µM) |  |
| C[C@@H](O)[C@H]1C(=O)N2C(C(=O)O)=C(SCCNC=N)C[C@H]12 [IMIPENEM ANHYDROUS] |  |  |  | 0.125 (≈ 0.418 µM) |  |
| COc1cc(Cc2cnc(N)nc2N)cc(OC)c1OC [TRIMETHOPRIM] | ≤ 0.125 | ≤ 0.125 | ≤ 0.125 | 0.5 (≈ 1.72 µM) |  |
| CCN1CCN(C(=O)N[C@@H](C(=O)N[C@@H]2C(=O)N3C(C(=O)O)=C(CSc4nnnn4C)CS[C@H]23)c2ccc(O)cc2)C(=O)C1=O [CEFOPERAZONE] | ≤ 0.25 | 4 (≈ 6.2 µM) | ≤ 0.25 | 2 (≈ 3.1 µM) |  |
| CCN1CCN(C(=O)N[C@@H](C(=O)N[C@@H]2C(=O)N3[C@@H]2SC(C)(C)[C@@H]3C(=O)O)c2ccccc2)C(=O)C1=O [PIPERACILLIN] | 2 (≈ 3.86 µM) | 64 (≈ 124 µM) | 4 (≈ 7.73 µM) | 32 (≈ 61.8 µM) | MIC (Escherichia coli [5]): 2 µM; MIC (Escherichia coli [6]): 2 µM; MIC (Escherichia coli [7]): 2 µM; MIC (Klebsiella pneumoniae [8]): 2 µM |
| CC1(C)S[C@@H]2[C@H](NC(=O)[C@H](C(=O)O)c3ccsc3)C(=O)N2[C@H]1C(=O)O [TICARCILLIN] | 4 (≈ 10.4 µM) | 1020 (≈ 2660 µM) | 8 (≈ 20.8 µM) | 512 (≈ 1330 µM) |  |
| CO/N=C(\C(=O)N[C@@H]1C(=O)N2C(C(=O)[O-])=C(C[N+]3(C)CCCC3)CS[C@H]12)c1csc(N)n1 | 0.03 (≈ 0.0624 µM) | 0.03 (≈ 0.0624 µM) | 0.03 (≈ 0.0624 µM) | 0.03 (≈ 0.0624 µM) |  |
| CC(=O)OCC1=C(C(=O)O)N2C(=O)[C@@H](NC(=O)Cc3cccs3)[C@H]2SC1 [CEPHALOTHIN] | 8 (≈ 20.2 µM) | 16 (≈ 40.4 µM) | 4 (≈ 10.1 µM) | 8 (≈ 20.2 µM) |  |
| O=C(O)c1cn(C2CC2)c2cc(N3CCNCC3)c(F)cc2c1=O [CIPROFLOXACIN] | ≤ 0.125 | ≤ 0.125 | ≤ 0.125 | ≤ 0.125 |  |
| CC1(C)S[C@@H]2[C@H](NC(=O)[C@H](N)c3ccc(O)cc3)C(=O)N2[C@H]1C(=O)O [AMOXICILLIN] | 8 (≈ 21.9 µM) | 2050 (≈ 5600 µM) | 512 (≈ 1400 µM) | 2050 (≈ 5600 µM) | MIC (Escherichia coli [9]): 8 µM; MIC (Escherichia coli [10]): 8 µM; MIC (Escherichia coli [11]): 64 µM; MIC (Klebsiella pneumoniae [12]): 64 µM |
| CC1(C)S[C@@H]2[C@H](/N=C/N3CCCCCC3)C(=O)N2[C@H]1C(=O)O [AMDINOCILLIN] | 0.125 (≈ 0.384 µM) | 0.5 (≈ 1.54 µM) | 0.25 (≈ 0.768 µM) | 0.25 (≈ 0.768 µM) |  |
| GENTAMICIN | < 0.125 | 0.25 |  |  | MIC (Escherichia coli [3]): 0.25 µg/mL |
| CO/N=C(\C(=O)N[C@@H]1C(=O)N2C(C(=O)O)=C(CSc3nc(=O)c(O)nn3C)CS[C@H]12)c1csc(N)n1 [CEFTRIAXONE] | 0.03 (≈ 0.0541 µM) | 0.03 (≈ 0.0541 µM) | 0.03 (≈ 0.0541 µM) | 0.03 (≈ 0.0541 µM) | MIC (Escherichia coli [9]): 0.06 µg/mL; MIC (Escherichia coli [10]): 0.03 µg/mL; MIC (Escherichia coli [3]): 0.03 µg/mL (≈ 0.0541 µM); MIC (Klebsiella pneumoniae [12]): ≤ 0.015 µg/mL |
| CO/N=C(\C(=O)N[C@@H]1C(=O)N2C(C(=O)O)=C(COC(N)=O)CS[C@H]12)c1ccco1 [CEFUROXIME] | 4 (≈ 9.43 µM) | 4 (≈ 9.43 µM) | 8 (≈ 18.9 µM) | 2 (≈ 4.71 µM) |  |
| CC(C)(O/N=C(\C(=O)N[C@@H]1C(=O)N2C(C(=O)[O-])=C(C[n+]3ccccc3)CS[C@H]12)c1csc(N)n1)C(=O)O [CEFTAZIDIME] | 0.25 (≈ 0.457 µM) | 0.5 (≈ 0.915 µM) | 0.25 (≈ 0.457 µM) |  | MIC (Escherichia coli [9]): 0.125 µg/mL; MIC (Escherichia coli [10]): 0.25 µg/mL; MIC (Escherichia coli [11]): 0.25 µg/mL |
| CO/N=C(\C(=O)N[C@@H]1C(=O)N2C(C(=O)O)=C(COC(C)=O)CS[C@H]12)c1csc(N)n1 [CEFOTAXIME] | 0.06 (≈ 0.132 µM) | 0.06 (≈ 0.132 µM) | 0.06 (≈ 0.132 µM) | 0.125 (≈ 0.274 µM) | MIC (Escherichia coli [9]): 0.06 µg/mL; MIC (Escherichia coli [10]): 0.06 µg/mL; MIC (Escherichia coli [11]): 0.06 µg/mL; MIC (Klebsiella pneumoniae [12]): 0.06 µg/mL |
| B1 |  |  |  |  | kcat [13]: 1940 s⁻¹; Km [14]: 11 µM; kcat/Km [15]: 8.42e+07 M⁻¹ s⁻¹; kcat/Km [16]: 2e+07 M⁻¹ s⁻¹; kcat/Km [17]: 6.21e+07 M⁻¹ s⁻¹ |
| B2 |  |  |  |  | Km [18]: 141 µM; kcat [18]: 38 s⁻¹; kcat [19]: < 0.1 s⁻¹; Km [20]: 19 µM; kcat [20]: 5440 s⁻¹; Km [21]: 36 µM; kcat [21]: 1280 s⁻¹; Km [22]: 26 µM; kcat [22]: 5880 s⁻¹; Km [23]: 43 µM; kcat [23]: 1920 s⁻¹; kcat [24]: < 0.1 s⁻¹; kcat/Km [25]: 300000 M⁻¹ s⁻¹; kcat/Km [26]: 2.86e+08 M⁻¹ s⁻¹; kcat/Km [27]: 3.55e+07 M⁻¹ s⁻¹; kcat/Km [28]: 2.26e+08 M⁻¹ s⁻¹; kcat/Km [29]: 4.46e+07 M⁻¹ s⁻¹ |
